ChEMBL document CHEMBL1649124, “Genetic variability among ampC genes from acinetobacter genomic species 3” (Antimicrob Agents Chemother, 2009)

Experiments:
Conditions in all cases: Acinetobacter pittii
[1] = tested on: CO[C@@]1(NC(=O)Cc2cccs2)C(=O)N2C(C(=O)O)=C(COC(N)=O)CS[C@@H]21; test: (§1) Ratio of Kcat to Km for Acinetobacter genomosp. 3 isolate 103 ADC-16
Summary of the method: (§2)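 AmpC genes from AG3 clinical isolates were cloned into pGEX-6P-1 and expressed as GST fusions. The mature enzyme was purified free of GST, giving a 43 kDa SDS-PAGE band of 95% purity. Kinetics were read spectrophotometrically at 25°C in PBS with 20 mg/liter BSA, three repeats. For poor substrates, Km was taken as Ki in competitive assays with Centa as reporter substrate. Vmax came from the Michaelis-Menten equation at six times Km antibiotic.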

[2] = tested on: CC(=O)OCC1=C(C(=O)O)N2C(=O)[C@@H](NC(=O)Cc3cccs3)[C@H]2SC1; test: as §1; summary of the method: as §2
[3] = tested on: CC(C)(O/N=C(\C(=O)N[C@@H]1C(=O)N2C(C(=O)[O-])=C(C[n+]3ccccc3)CS[C@H]12)c1csc(N)n1)C(=O)O; test: as §1; summary of the method: as §2
[4] = tested on: CO/N=C(\C(=O)N[C@@H]1C(=O)N2C(C(=O)O)=C(COC(N)=O)CS[C@H]12)c1ccco1; test: as §1; summary of the method: as §2
[5] = tested on: CO/N=C(\C(=O)N[C@@H]1C(=O)N2C(C(=O)O)=C(COC(C)=O)CS[C@H]12)c1csc(N)n1; test: as §1; summary of the method: as §2
[6] = tested on: CO[C@@]1(NC(=O)Cc2cccs2)C(=O)N2C(C(=O)O)=C(COC(N)=O)CS[C@@H]21; test: (§3) Activity of Acinetobacter genomosp. 3 isolate 103 ADC-16; summary of the method: as §2
[7] = tested on: CC(=O)OCC1=C(C(=O)O)N2C(=O)[C@@H](NC(=O)Cc3cccs3)[C@H]2SC1; test: as §3; summary of the method: as §2
[8] = tested on: CC(C)(O/N=C(\C(=O)N[C@@H]1C(=O)N2C(C(=O)[O-])=C(C[n+]3ccccc3)CS[C@H]12)c1csc(N)n1)C(=O)O; test: as §3; summary of the method: as §2
[9] = tested on: C[C@H]1[C@H](NC(=O)/C(=N\OC(C)(C)C(=O)O)c2csc(N)n2)C(=O)N1S(=O)(=O)O; test: as §3; summary of the method: as §2
[10] = tested on: CO/N=C(\C(=O)N[C@@H]1C(=O)N2C(C(=O)O)=C(COC(N)=O)CS[C@H]12)c1ccco1; test: as §3; summary of the method: as §2
[11] = tested on: CO/N=C(\C(=O)N[C@@H]1C(=O)N2C(C(=O)O)=C(COC(C)=O)CS[C@H]12)c1csc(N)n1; test: as §3; summary of the method: as §2
[12] = tested on: CO[C@@]1(NC(=O)Cc2cccs2)C(=O)N2C(C(=O)O)=C(COC(N)=O)CS[C@@H]21; test: (§4) Ratio of Kcat to Km for Acinetobacter genomosp. 3 isolate 195 ADC-18; summary of the method: as §2
[13] = tested on: CC(=O)OCC1=C(C(=O)O)N2C(=O)[C@@H](NC(=O)Cc3cccs3)[C@H]2SC1; test: as §4; summary of the method: as §2
[14] = tested on: CO/N=C(\C(=O)N[C@@H]1C(=O)N2C(C(=O)O)=C(COC(N)=O)CS[C@H]12)c1ccco1; test: as §4; summary of the method: as §2
[15] = tested on: CO[C@@]1(NC(=O)Cc2cccs2)C(=O)N2C(C(=O)O)=C(COC(N)=O)CS[C@@H]21; test: (§5) Activity of Acinetobacter genomosp. 3 isolate 195 ADC-18; summary of the method: as §2
[16] = tested on: CC(=O)OCC1=C(C(=O)O)N2C(=O)[C@@H](NC(=O)Cc3cccs3)[C@H]2SC1; test: as §5; summary of the method: as §2
[17] = tested on: CC(C)(O/N=C(\C(=O)N[C@@H]1C(=O)N2C(C(=O)[O-])=C(C[n+]3ccccc3)CS[C@H]12)c1csc(N)n1)C(=O)O; test: as §5; summary of the method: as §2
[18] = tested on: CO/N=C(\C(=O)N[C@@H]1C(=O)N2C(C(=O)O)=C(COC(N)=O)CS[C@H]12)c1ccco1; test: as §5; summary of the method: as §2

ADC-16 protein (Acinetobacter genomosp. 3) (from UniProt Q0VTR8)
kcat/Km [1]: 1.88e+06 M⁻¹ s⁻¹ | kcat/Km [2]: 9.92e+06 M⁻¹ s⁻¹ | kcat/Km [3]: 212000 M⁻¹ s⁻¹ | kcat/Km [4]: 2.34e+06 M⁻¹ s⁻¹ | kcat/Km [5]: 212000 M⁻¹ s⁻¹ | Km [6]: 0.18 µM | kcat [6]: 0.33 s⁻¹ | Km [7]: 139 µM | kcat [7]: 1380 s⁻¹ | Km [8]: 110 µM | kcat [8]: 0.02 s⁻¹ | Km [9]: 3.85 µM | Km [10]: 0.27 µM | kcat [10]: 0.62 s⁻¹ | Km [11]: 0.32 µM | kcat [11]: 0.07 s⁻¹

ADC-18 protein (Acinetobacter genomosp. 3) (from UniProt Q0VTS0)
kcat/Km [12]: 1.99e+06 M⁻¹ s⁻¹ | kcat/Km [13]: 9.57e+06 M⁻¹ s⁻¹ | kcat/Km [14]: 1.79e+06 M⁻¹ s⁻¹ | Km [15]: 0.13 µM | kcat [15]: 0.27 s⁻¹ | Km [16]: 148 µM | kcat [16]: 1420 s⁻¹ | Km [17]: 84 µM | kcat [17]: 0.02 s⁻¹ | Km [18]: 0.27 µM | kcat [18]: 0.48 s⁻¹
